# Measurements taken from ChEMBL document CHEMBL4825747, “A Retrospective Look at the Impact of Binding Site Environment on the Optimization of TRPA1 Antagonists” (ACS Med Chem Lett, 2021).
# pIC50: −log10 of the molar value.
# Tests used:
# [1] = biological target: Transient receptor potential cation channel subfamily A member 1 (Homo sapiens, UniProt O75762); experiment: Antagonist activity at human TRPA1 expressed in CHO cells measured by calcium based FLIPR assay; format: cell-based
# [2] = biological target: Transient receptor potential cation channel subfamily A member 1 (Rattus norvegicus, UniProt Q6RI86); experiment: Antagonist activity at rat TRPA1
# Outline: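 In vitro potency read in a CHO cell line-based fluorometric imaging plate reader (FLIPR) Ca2+ assay against the rat TRPA1 channel.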
# [3] = biological target: Transient receptor potential cation channel subfamily A member 1 (Rattus norvegicus) (UniProt Q6RI86); experiment: In vivo antagonist activity at TRPA1 in AITC-induced rat pain model assessed as reduction in pain behaviour when administered orally; format: functional, organism-based
# [4] = Lipophilicity, log D of the compound at pH 7.4; format: physicochemical; settings: buffer
# [5] = Kinetic solubility of the compound; format: physicochemical; settings: for solubility kinetic: read-out: Kinetic_solubility
# [6] = Unbound clearance in rat at 1 mg/kg; format: ADME, organism-based; settings: in vivo
# [7] = Unbound volume of distribution at steady state in rat at 1 mg/kg; format: ADME, organism-based; settings: in vivo
# [8] = Protein binding in rat plasma incubated for 4 hrs; format: ADME, cell-free; settings: read-out: PPB (converted)
# Outline: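 Rat plasma protein binding was determined after 4 h compound incubation rather than the standard 24 h, because of compound instability in rat plasma.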
# [9] = Ratio of fEC50 for in vivo antagonist activity at TRPA1 in AITC-induced rat pain model assessed as reduction in pain behaviour when administered orally to IC50 for antagonist activity at rat TRPA1; format: organism-based; settings: po
# Outline: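 The in vivo value comes from the oral-dose rat AITC paw-injection model at Tmax, scoring flinching and licking against measured exposures across animals. The in vitro comparator is rat TRPA1 antagonism in a CHO cell-based FLIPR Ca2+ assay.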
# [10] = Plasma clearance in rat at 1 mg/kg; format: ADME, organism-based
# [11] = Volume of distribution at steady state in rat at 1 mg/kg; format: ADME, organism-based; settings: in vivo, read-out: Vdss
# [12] = Half life in rat at 1 mg/kg; format: ADME, organism-based; settings: in vivo
# [13] = Permeability across apical to basolateral membrane in MDCK cells; format: ADME, cell-based, Canis lupus familiaris; settings: dog, read-out: permeability
# [14] = Plasma clearance in rat at 0.5 mg/kg; format: ADME, organism-based
# [15] = Unbound clearance in rat at 0.5 mg/kg; format: ADME, organism-based; settings: in vivo
# [16] = Volume of distribution at steady state in rat at 0.5 mg/kg; format: ADME, organism-based; settings: in vivo, read-out: Vdss
# [17] = Unbound volume of distribution at steady state in rat at 0.5 mg/kg; format: ADME, organism-based; settings: in vivo
# [18] = Half life in rat at 0.5 mg/kg; format: ADME, organism-based; settings: in vivo
# Chain of Transient receptor potential cation channel subfamily A member 1 (Rattus norvegicus) (Q6RI86 whole entry): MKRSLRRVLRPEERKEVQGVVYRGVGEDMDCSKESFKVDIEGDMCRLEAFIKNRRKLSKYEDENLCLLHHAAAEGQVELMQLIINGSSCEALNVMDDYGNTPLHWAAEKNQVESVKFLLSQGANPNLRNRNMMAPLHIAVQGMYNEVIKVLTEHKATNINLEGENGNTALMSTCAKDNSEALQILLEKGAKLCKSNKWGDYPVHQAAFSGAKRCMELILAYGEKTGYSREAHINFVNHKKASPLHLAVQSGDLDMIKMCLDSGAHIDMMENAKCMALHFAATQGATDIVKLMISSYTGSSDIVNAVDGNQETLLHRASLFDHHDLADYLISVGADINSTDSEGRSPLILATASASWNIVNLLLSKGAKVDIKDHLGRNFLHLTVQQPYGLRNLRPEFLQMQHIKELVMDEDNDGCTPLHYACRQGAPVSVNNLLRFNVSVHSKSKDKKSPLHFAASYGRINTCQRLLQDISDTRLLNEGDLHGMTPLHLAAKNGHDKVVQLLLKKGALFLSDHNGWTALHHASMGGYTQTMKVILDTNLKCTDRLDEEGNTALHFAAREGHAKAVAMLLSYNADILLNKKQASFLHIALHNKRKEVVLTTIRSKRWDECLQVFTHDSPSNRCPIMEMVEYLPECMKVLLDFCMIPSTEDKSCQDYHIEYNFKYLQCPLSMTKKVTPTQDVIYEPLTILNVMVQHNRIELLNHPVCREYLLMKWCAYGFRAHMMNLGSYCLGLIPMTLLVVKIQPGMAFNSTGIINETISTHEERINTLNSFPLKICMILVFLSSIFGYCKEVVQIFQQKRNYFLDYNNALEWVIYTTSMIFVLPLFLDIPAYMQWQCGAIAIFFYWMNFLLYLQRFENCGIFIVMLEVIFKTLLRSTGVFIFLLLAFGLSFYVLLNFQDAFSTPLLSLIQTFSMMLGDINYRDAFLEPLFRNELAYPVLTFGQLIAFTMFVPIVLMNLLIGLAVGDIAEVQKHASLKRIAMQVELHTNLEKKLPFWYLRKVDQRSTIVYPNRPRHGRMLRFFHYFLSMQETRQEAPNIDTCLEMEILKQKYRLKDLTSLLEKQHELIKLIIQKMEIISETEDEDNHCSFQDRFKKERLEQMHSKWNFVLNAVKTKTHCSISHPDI
# Chain of Transient receptor potential cation channel subfamily A member 1 (Rattus norvegicus, UniProt Q6RI86) (Q6RI86 whole entry): as above
# Chain of Transient receptor potential cation channel subfamily A member 1 (Homo sapiens, UniProt O75762) (O75762 whole entry): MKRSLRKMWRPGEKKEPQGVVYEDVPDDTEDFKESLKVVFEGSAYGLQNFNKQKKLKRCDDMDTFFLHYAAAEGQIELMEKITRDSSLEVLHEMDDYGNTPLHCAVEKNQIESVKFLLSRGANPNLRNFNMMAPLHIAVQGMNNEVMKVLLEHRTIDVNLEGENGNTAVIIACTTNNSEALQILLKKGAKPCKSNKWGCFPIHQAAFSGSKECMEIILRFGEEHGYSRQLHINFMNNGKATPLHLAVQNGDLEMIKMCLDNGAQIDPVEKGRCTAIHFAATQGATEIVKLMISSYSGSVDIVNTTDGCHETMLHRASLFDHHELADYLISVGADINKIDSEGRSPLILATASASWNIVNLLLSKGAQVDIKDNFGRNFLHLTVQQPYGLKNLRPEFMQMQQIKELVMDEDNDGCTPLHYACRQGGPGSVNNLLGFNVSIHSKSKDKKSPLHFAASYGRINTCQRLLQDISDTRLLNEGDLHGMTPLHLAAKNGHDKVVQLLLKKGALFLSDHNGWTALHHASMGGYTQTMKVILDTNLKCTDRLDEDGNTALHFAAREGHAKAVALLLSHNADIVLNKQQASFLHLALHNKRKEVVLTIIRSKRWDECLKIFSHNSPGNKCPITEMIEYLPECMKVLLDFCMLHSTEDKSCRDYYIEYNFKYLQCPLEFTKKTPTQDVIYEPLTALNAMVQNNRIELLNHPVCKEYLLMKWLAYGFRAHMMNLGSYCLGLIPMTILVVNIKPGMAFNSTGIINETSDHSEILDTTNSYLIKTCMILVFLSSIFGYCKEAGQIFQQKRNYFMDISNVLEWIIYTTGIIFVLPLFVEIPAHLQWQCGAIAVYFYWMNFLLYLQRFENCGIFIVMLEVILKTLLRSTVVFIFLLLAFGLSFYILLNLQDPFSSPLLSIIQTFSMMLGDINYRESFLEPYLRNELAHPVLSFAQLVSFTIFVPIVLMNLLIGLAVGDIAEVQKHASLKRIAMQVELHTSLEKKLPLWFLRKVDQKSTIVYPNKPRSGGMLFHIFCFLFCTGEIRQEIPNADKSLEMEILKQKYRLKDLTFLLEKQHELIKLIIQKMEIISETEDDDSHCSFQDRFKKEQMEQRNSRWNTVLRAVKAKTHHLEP
SMILES,pIC50 [1],pIC50 [2],fEC50 [3] [nM],logD [4],Kinetic_solubility [5] [µM],CL free [6] [mL/min/kg],fVdss [7] [L/kg],fraction unbound at 4 h [8],Ratio [9],solubility kinetic [5] [µM],clearance [10] [mL/min/kg],Vd [11] [L/kg],half-life [12] [min],Papp A→B [13] [×10⁻⁶ cm/s],clearance [14] [mL/min/kg],CL free [15] [mL/min/kg],Vd [16] [L/kg],fVdss [17] [L/kg],half-life [18] [min]
C[C@H]1[C@H](F)C[C@@H](C(=O)NCc2cc(-c3cnc(C(F)(F)F)nc3)ncc2F)N1S(=O)(=O)c1ccc(F)cc1,8.08,,60,,,157,93,0.028,1.7,< 1,,2.6,,,,,,,
Cn1cnc2ncn(Cc3nn([C@H]4C[C@H](c5ccc(Cl)cc5)C4)c(=O)o3)c(=O)c21,,7.85,49,2.4,,123,28,0.081,,15,10,2.3,162,6.4,,,,,
Cn1cnc2ncn(Cc3nn(C[C@H](F)c4ccc(Cl)cc4)c(=O)o3)c(=O)c21,7.70,7.74,390,1.2,,45,3.4,0.381,22,,,,90,,,,,,
C[C@H]1[C@H](F)C[C@@H](C(=O)NCc2cc(-c3cnc(C(F)(F)F)nc3)ncn2)N1S(=O)(=O)c1ccc(F)cc1,,6.41,,,,,,0.075,,98,,,,16.5,6.4,85,1.1,15,120
C[C@H]1[C@H](F)C[C@@H](C(=O)NCc2cc(-c3ccc(C(F)(F)F)nc3)ncn2)N1S(=O)(=O)c1ccc(F)cc1,,5.80,,,,,,0.052,,,,,,,10,192,2.2,42,156

# Continued, values first:
pIC50 [1],pIC50 [2],fEC50 [3] [nM],logD [4],Kinetic_solubility [5] [µM],CL free [6] [mL/min/kg],fVdss [7] [L/kg],fraction unbound at 4 h [8],Ratio [9],solubility kinetic [5] [µM],clearance [10] [mL/min/kg],Vd [11] [L/kg],half-life [12] [min],Papp A→B [13] [×10⁻⁶ cm/s],clearance [14] [mL/min/kg],CL free [15] [mL/min/kg],Vd [16] [L/kg],fVdss [17] [L/kg],half-life [18] [min],SMILES
8.54,8.10,7.9,2.9,2,214,110,0.021,1,,,,,,,,,,,Cn1cnc2ncn(Cc3nc([C@H]4[C@@H]5CN(c6cccc(Cl)c6)C[C@@H]54)no3)c(=O)c21
,8.13,53,1.8,,89,11,0.192,,120,,,,,,,,,,Cn1cnc2ncn(Cc3nc([C@@H]4CO[C@@H](c5ccc(Cl)cc5)C4)no3)c(=O)c21
8.80,8.00,3.7,,7,642,467,0.012,0.37,,7.7,5.6,588,27.5,,,,,,C[C@H]1[C@H](F)C[C@@H](C(=O)NCc2cc(-c3cnc(C(F)(F)F)nc3)ncc2C(F)(F)F)N1S(=O)(=O)c1ccc(F)cc1
